Test results: ChEMBL document CHEMBL4041524, “Synthesis and Characterization of a Novel γ-Aminobutyric Acid Type A (GABAA) Receptor Ligand That Combines Outstanding Metabolic Stability, Pharmacokinetics, and Anxiolytic Efficacy” (J Med Chem, 2016)
pEC50: −log10 of the molar value.

What was measured:
[1] = target: GABA-A receptor; alpha-2/beta-3/gamma-2 (Homo sapiens) (UniProt P18507+P28472+P47869); assay: Modulation of recombinant GABA alpha2beta3gamma2 receptor (unknown origin) expressed in Xenopus laevis oocytes assessed as change in GABA-induced EC(3 to 6) current at 1 uM by two-electrode voltage clamp assay; type: cell-based
How it was run: (§1)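 Xenopus laevis oocytes expressing α1, α2, α3 or α5 β3γ2 GABAARs were recorded by two-electrode voltage clamp. Modulation of the GABA EC3-6 current (taken as 100%) was tested at 100 nM, 1 μM and 10 μM in the same cells. Values are mean ± SEM, n = 3–4.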

[2] = target: GABA-A receptor; alpha-3/beta-3/gamma-2 (Homo sapiens) (UniProt P18507+P28472+P34903); assay: Modulation of recombinant GABA alpha3beta3gamma2 receptor (unknown origin) expressed in Xenopus laevis oocytes assessed as change in GABA-induced EC(3 to 6) current at 10 uM by two-electrode voltage clamp assay; type: cell-based; how it was run: as §1
[3] = target: T1, GABA-A receptor; alpha-3/beta-3/gamma-2 (Homo sapiens, UniProt P18507+P28472+P34903); assay: Modulation of recombinant human GABA alpha3beta3gamma2 receptor expressed in HEK293 cells assessed as change in GABA-induced current at -80 mV holding potential preincubated for 3 mins followed by co-administration of GABA by electrophysiology method; type: cell-based
T1 sequence (P18507 whole entry): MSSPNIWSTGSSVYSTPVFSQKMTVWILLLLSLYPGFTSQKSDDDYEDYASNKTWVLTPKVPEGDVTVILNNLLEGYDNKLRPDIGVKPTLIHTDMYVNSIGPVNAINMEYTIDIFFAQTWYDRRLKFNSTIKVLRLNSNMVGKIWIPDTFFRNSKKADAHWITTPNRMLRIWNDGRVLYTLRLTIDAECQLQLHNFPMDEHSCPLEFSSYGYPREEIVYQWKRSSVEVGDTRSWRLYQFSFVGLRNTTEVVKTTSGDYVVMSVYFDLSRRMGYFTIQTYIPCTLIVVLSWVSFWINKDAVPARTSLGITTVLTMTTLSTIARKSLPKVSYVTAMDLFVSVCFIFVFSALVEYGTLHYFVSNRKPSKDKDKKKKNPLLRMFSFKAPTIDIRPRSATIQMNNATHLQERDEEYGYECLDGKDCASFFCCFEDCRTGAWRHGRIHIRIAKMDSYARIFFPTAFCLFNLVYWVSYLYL
T1 sequence (P28472 whole entry): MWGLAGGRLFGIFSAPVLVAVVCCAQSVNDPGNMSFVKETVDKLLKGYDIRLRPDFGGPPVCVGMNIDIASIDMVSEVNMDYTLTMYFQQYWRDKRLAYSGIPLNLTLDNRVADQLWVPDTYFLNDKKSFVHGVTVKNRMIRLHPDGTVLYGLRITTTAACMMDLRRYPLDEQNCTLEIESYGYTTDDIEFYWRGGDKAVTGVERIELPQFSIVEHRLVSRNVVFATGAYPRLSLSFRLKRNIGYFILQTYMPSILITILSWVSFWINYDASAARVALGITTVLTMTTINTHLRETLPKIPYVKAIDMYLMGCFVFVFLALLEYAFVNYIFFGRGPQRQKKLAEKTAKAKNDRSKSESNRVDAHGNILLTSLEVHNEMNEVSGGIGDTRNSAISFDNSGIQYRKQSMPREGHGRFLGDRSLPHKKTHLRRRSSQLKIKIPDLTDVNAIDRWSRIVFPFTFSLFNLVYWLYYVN
T1 sequence (P34903 whole entry): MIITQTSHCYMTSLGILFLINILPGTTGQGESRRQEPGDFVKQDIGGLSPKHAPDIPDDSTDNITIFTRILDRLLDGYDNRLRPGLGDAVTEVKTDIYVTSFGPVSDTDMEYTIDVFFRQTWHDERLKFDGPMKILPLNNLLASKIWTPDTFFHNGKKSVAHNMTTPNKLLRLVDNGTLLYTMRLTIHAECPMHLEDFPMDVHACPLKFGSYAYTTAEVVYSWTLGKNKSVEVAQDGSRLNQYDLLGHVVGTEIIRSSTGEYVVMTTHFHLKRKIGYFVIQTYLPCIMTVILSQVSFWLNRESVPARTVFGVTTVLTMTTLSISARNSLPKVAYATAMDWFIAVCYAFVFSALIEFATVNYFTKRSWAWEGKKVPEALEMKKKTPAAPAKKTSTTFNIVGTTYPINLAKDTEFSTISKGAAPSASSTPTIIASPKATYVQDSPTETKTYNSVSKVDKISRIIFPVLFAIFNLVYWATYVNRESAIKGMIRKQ

[4] = Volume of distribution at steady state in femoral artery/vein cannulated Sprague-Dawley rat at 1 mg/kg, iv administered […] as single dose by LC-MS/MS analysis; type: ADME, organism-based; conditions: in vivo, read-out: Vdss
How it was run: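 Male Sprague-Dawley rats (n = 3 per time point) were dosed i.v. at 1 mg/kg. Plasma concentrations were measured at set time points, and Vdss was taken from the plasma concentration–time profile.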

Brain = assay: Fraction unbound in rat brain by equilibrium dialysis method; type: ADME, tissue-based
How it was run: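 Fraction unbound was determined in vitro by equilibrium dialysis with rat plasma protein and rat brain.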

Rattus norvegicus = assay: Anxiolytic like activity in water-deprived Sprague-Dawley rat assessed as increase in water drinking time during punished period at 60 mg/kg, po administered 30 mins prior to testing by Vogel conflict test relative to control; type: functional
How it was run: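 Water-deprived male Sprague-Dawley rats (n = 6–8) drank during unpunished and punished periods, with licking suppressed by mild shock in punished periods. Compounds were given 30 min before testing. Analysis was ANOVA with Dunnett's test.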

[5] = target: GABA-A receptor; alpha-1/beta-3/gamma-2 (Homo sapiens) (UniProt P14867+P18507+P28472); assay: Modulation of recombinant GABA alpha1beta3gamma2 receptor (unknown origin) expressed in Xenopus laevis oocytes assessed as change in GABA-induced EC(3 to 6) current by two-electrode voltage clamp assay; type: cell-based; how it was run: as §1

C#Cc1ccc2c(c1)C(c1ccccn1)=NCc1c(-c3cnco3)ncn1-2
Activity [1]: 201% | Activity [2]: 332% | pEC50 [3]: 6.69 | Vd [4]: 1.4 L/kg | Fu (Brain): 17.7% | Activity (Rattus norvegicus): 200% | Activity [5]: Dose-dependent effect
